# Hits are enriched below; roughly 2.5% of the tested compounds scored in any of these assays.
# SENP1 FRET inh = blocks the human SENP1 SUMO protease catalytic domain; inhibition, % at 10 µM; 0.21% of 360,000 active; Q9P0U3; recombinant SENP1 catalytic domain, CyPet-SUMO1-YPet FRET cleavage;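 active = inhibition at least 30% at 10 µM, raw YFP signal under a set limit, fluorescence ratio 0.5 to 1.5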;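 also: 0% = enzyme with DMSO and 100% = no enzyme wells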
# Target sequence (Q9P0U3 419-644 limits assumed): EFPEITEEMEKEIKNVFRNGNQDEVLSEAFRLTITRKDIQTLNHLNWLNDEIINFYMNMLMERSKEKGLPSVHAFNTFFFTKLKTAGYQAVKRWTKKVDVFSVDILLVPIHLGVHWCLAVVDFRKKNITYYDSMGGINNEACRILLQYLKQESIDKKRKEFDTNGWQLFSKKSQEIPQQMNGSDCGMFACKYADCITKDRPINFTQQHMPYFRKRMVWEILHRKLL
#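 system = hSENP1 catalytic domain, recombinant | reagent = SFCypet-SUMO1-SFYpet substrate at 25 nM | doses = one dose per compound, 10 µM, 0.5% DMSO | incubation = enzyme reaction for 50 min at room temperature, dark | measured by = FRET, CFP and YFP emission | controls = no-enzyme low, enzyme-DMSO high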
# SENP7 inh = inhibitors of human SENP7 protease; Q9BQF6; recombinant SENP7, Z-RLRGG-aminoluciferin luminescence, 40 min; inhibition, % at 5 µM; 1.5% of 330,000 active; AID 434973;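 active = inhibition above about 50% at the single test dose, limit read from the data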;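 also: plate controls were DMSO with enzyme for no effect and no enzyme buffer wells for full effect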
# SENP6 block = SENP6 protease inhibition. Q9GZR1. Recombinant SENP6 catalytic domain, aminoluciferin luminescence. inhibition, % at 10 µM. 1.8% of 330,000 active. AID 2599;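 active = inhibition above about 50% at the single tested dose, limit read from the data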;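 also: plate controls were DMSO wells with enzyme for no effect and DMSO wells lacking enzyme for full effect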
# SENP8 block-1 = inhibitors of human SENP8 protease | Q96LD8 | recombinant SENP8, Nedd8 substrate fluorescence | inhibition, % at 20 µM | 0.64% of 360,000 active; in the data active = inhibition mostly above about 40%, no sharp cut-off; inactive = mostly below about 27%
# Target sequence (Q96LD8 whole entry, looked up): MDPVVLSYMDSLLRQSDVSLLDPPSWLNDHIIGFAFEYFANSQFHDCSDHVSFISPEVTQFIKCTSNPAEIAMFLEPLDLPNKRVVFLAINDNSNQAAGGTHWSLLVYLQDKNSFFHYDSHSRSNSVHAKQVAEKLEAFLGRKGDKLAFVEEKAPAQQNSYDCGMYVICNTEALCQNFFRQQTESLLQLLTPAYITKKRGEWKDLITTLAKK
# SENP8 block-2 = inhibitors of human SENP8 protease. Q96LD8. inhibition, % at 10 µM. purified SENP8, Z-RLRGG-aminoluciferin cleavage, luminescence. 1.2% of 330,000 active; in the data active = inhibition above about 50%
# SENP8 conf = confirmation of human SENP8 protease inhibitors; Recombinant SENP8, Z-RLRGG-aminoluciferin luminescence, 60 min; 40% of 6,200 active; inhibition, % at 12.5 µM; shares compounds with SENP7 inh;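 active = mean inhibition across replicates above about 50%, limit read from the data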
# SENP6 conf = human SENP6 inhibition, confirmed | shares compounds with SENP7 inh | recombinant SENP6, Z-RLRGG-aminoluciferin luminescence | inhibition, % at 12.5 µM | 58% of 6,200 active | AID 488915
# SENP7 confirm = confirmation of human SENP7 protease inhibitors; shares compounds with SENP7 inh; recombinant SENP7, Z-RLRGG-aminoluciferin luminescence, 40 min; inhibition, % at 12.5 µM; 69% of 6,200 active; AID 488917
# Casp3 select = caspase-3 inhibition (SENP selectivity assay). 60% of 6,200 active. purified caspase-3, Z-DEVD-aminoluciferin luminescence, 60 min. shares compounds with SENP7 inh. inhibition, % at 12.5 µM;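 active = mean inhibition above about 50%, limit read from the data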;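 also: plate controls were enzyme with DMSO for no effect and wells without caspase-3 for full effect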
# Target sequence (P42574 28-227 limits assumed): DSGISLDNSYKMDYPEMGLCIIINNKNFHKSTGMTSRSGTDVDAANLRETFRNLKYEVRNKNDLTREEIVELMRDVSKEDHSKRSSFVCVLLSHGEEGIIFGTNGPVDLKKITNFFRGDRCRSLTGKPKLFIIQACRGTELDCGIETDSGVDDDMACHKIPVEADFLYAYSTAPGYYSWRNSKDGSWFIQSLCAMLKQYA
# SENP luc ctr = counter-screen for SENP inhibitors: luminescence interference. shares compounds with SENP7 inh. Pre-incubated SENP8/Z-RLRGG-aminoluciferin, luciferase luminescence interference. inhibition, % at 12.5 µM. 39% of 6,200 active. AID 488919;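 active = mean inhibition above about 50% when retested at one dose, limit read from the data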;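 also: plate controls were DMSO wells with completed reaction for no effect and substrate without enzyme for full effect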
# * hit, by the source's call; x = no result shown.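 The calls were made as follows, unless noted: active = mean inhibition above about 50% in the one-dose retest (limit read from the data); inactive = the rest.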
SMILES,SENP1 FRET inh,SENP7 inh,SENP6 block,SENP8 block-1,SENP8 block-2,SENP8 conf,SENP6 conf,SENP7 confirm,Casp3 select,SENP luc ctr
CCCOc1ccc(/C=N/Nc2ccccc2[N+](=O)[O-])c(O)c1,2.4,99.2*,96.4*,37.7,94.3*,57.8*,46.4,30.3,77.5*,8.2
CC1=NN(C(N)=S)C(=O)C1N=Nc1ccccc1 (centres undefined),4.3,52.8*,71.9*,22.8,59.0*,18.9,54.8*,14.4,35.3,0.4
O=C(/C=C/c1ccc(O)cc1)c1ccc(NC2=C(N3CCCCC3)C(=O)c3ccccc3C2=O)cc1,-28.3,47.9,76.0*,25.3,67.0*,64.2*,84.9*,77.2*,95.0*,84.4*
CC(=Nc1ccc(C)c(C)c1)C1=C(O)CSC1=O,-22.9,9.3,54.3*,-17.6,22.3,58.1*,56.4*,81.8*,73.8*,63.6*
CC1CCCN(C(=O)c2ccc(-c3ccccc3Cl)o2)C1 (centres undefined),-0.2,16.3,50.3*,7.8,21.4,32.1,28.8,58.6*,26.0,16.5
Cc1cccc(C(=O)Nc2ccc(C(=O)N/N=C/c3ccc4c(c3)OCO4)cc2)c1,-0.6,-1.4,-2.8,-281.4,2.2,x,x,x,x,x
N/C(=N\N=C\c1ccc(O)cc1)c1nonc1N,3.0,97.8*,93.1*,6.9,95.1*,97.4*,98.2*,102.4*,98.0*,96.3*
O=C(COc1cc(F)ccc1[N+](=O)[O-])Nc1cccc(S(=O)(=O)NC2=NCCC2)c1,0.6,-10.7,-7.9,8.6,-13.1,x,x,x,x,x
CC(=O)Nc1ccc(-c2csc(Nc3ncccn3)n2)cc1,0.1,17.8,1.4,8.2,-7.9,x,x,x,x,x
O=C(CC1Nc2ccccc2NC1=O)NCCc1ccccc1 (centres undefined),-62.5,5.3,0.7,-272.8,3.9,x,x,x,x,x
O=C(Nc1nnc(-c2ccco2)s1)c1ccccc1,-9.6,-0.4,67.7*,-236.4,49.9,16.5,53.9*,85.0*,77.0*,28.4
CCCCN(C(=O)c1cc(Cl)nc2ccccc12)c1c(N)n(CCCC)c(=O)[nH]c1=O,-6.6,-10.0,-5.8,-46.2,2.4,x,x,x,x,x
Clc1ccc(Cl)c(-c2nc(-c3ccncc3)no2)c1,1.1,-0.8,2.0,16.0,0.7,x,x,x,x,x
CC1CC(Nc2cccc(O)c2)=CC(=O)O1 (centres undefined),-6.3,2.0,-7.2,-1.0,-2.9,x,x,x,x,x
O=C1Nc2ccccc2N(O)N1c1cc(-c2cccc(Cl)c2)no1,2.8,60.4*,38.7,11.7,57.5*,83.3*,80.3*,93.1*,88.3*,80.8*
COc1ccc(OC)cc1,2.6,0.7,-3.6,37.3,4.8,x,x,x,x,x
COc1cc(C)c(C(=O)Oc2cc(C)c(C(=O)O)c(O)c2)c(O)c1,-0.4,-2.7,55.5*,33.5,55.4*,42.1,34.8,63.6*,22.1,58.9*
CC(C)(C)c1cc(C(=O)N/N=C/c2ccc(-c3ccccc3[N+](=O)[O-])o2)n[nH]1,-8.4,22.0,52.3*,30.3,42.9,-6.1,3.2,-6.2,-11.9,-5.7
CCc1ccc(C(=O)COC(=O)c2cccnc2Cl)cc1,-0.3,93.8*,93.0*,-4.0,87.5*,90.1*,90.1*,100.1*,93.0*,87.9*
c1ccc2c(c1)oc1c(Nc3ccc4c(c3)OCO4)ncnc12,-11.3,58.8*,13.2,-186.8,13.0,-8.8,4.4,10.2,19.1,6.7
O=C(OCc1ccccc1Cl)c1cccnc1Cl,-0.7,28.3,63.0*,10.8,19.6,32.4,34.9,71.6*,42.1,36.3
CCOc1cccc(C(=O)Nc2ccc3ccccc3c2)c1,0.5,92.2*,92.9*,2.4,88.4*,7.4,65.7*,98.9*,48.5,2.4
CCC(=O)NC(c1ccc(C)cc1)c1cc(Cl)c2cccnc2c1O (centres undefined),10.1,-5.0,-23.6,18.2,-21.7,x,x,x,x,x
COc1ccc(Nc2nnc(-c3ccncc3)s2)cc1Cl,-4.3,95.6*,73.0*,-275.9,65.9*,29.8,23.5,43.6,54.2*,6.3
COc1cccc(N=Nc2c(=O)[nH]n3c(=O)c4c([nH]c23)CCC4)c1,4.1,0.8,5.3,30.6,-4.2,x,x,x,x,x
SMILES,SENP1 FRET inh,SENP7 inh,SENP6 block,SENP8 block-1,SENP8 block-2,SENP8 conf,SENP6 conf,SENP7 confirm,Casp3 select,SENP luc ctr
COc1ccc(Cn2c(-c3ccco3)nc3oc4cc(OC)ccc4c(=O)c3c2=O)cc1,-20.5,40.8,50.3*,-5.5,17.0,-20.1,-15.2,-5.8,-0.2,-5.8
Cc1ccc(S(=O)(=O)/N=C(/NNC(=O)c2cccc(Cl)c2)c2ccccc2)cc1,2.8,68.2*,78.2*,10.0,49.1,13.6,24.9,62.7*,42.7,45.3
CCSc1nnc(Cc2cc(=O)[nH]c(=O)[nH]2)n1-c1cc(C)ccc1C,3.4,15.4,53.1*,16.3,-5.8,-3.8,-1.1,-5.7,-5.1,-3.9
CN=C1S/C(=C\c2ccc(N3CCOCC3)c(F)c2)C(=O)N1C,-73.9,12.1,-17.1,-274.2,-7.5,x,x,x,x,x
CC(=O)c1ccc2c(c1)C1C=CCC1C(C(=O)O)N2 (centres undefined),15.6,3.1,7.9,13.4,10.7,x,x,x,x,x
O=C(Nc1ccc(Cl)cc1)c1ccc(Br)cc1F,15.3,49.8,50.7*,13.9,44.4,19.9,40.0,40.5,40.5,8.5
CCc1ccc(-c2nc(-c3ccncc3)no2)cc1,-0.9,89.7*,87.1*,26.3,80.0*,84.1*,88.0*,97.0*,80.4*,66.6*
CC(=O)c1ccc(NS(=O)(=O)c2cccc(C(=O)Nc3ccccc3C(=O)O)c2)cc1,0.4,4.7,4.7,-11.9,-11.2,x,x,x,x,x
CC(=O)NC1Sc2ccccc2N=C1c1ccccc1 (centres undefined),2.5,84.6*,88.9*,-69.7,84.1*,-2.2,68.6*,97.4*,65.6*,30.7
CC(C)c1ccc(-c2nnn(CCC(=O)O)n2)cc1,3.7,26.1,58.9*,19.2,71.0*,-6.3,68.5*,83.6*,21.2,22.3
COCCN1C(=O)Cc2c1nc(N)c1c(N)nc(N3CCN(c4ccc(F)cc4)CC3)c(C#N)c21,-23.1,12.0,-2.2,-453.1,-2.6,x,x,x,x,x
Cc1cc(Nc2cc(Cl)cc(Cl)c2)nc(N)n1,-3.3,-1.1,-26.5,17.1,-12.7,x,x,x,x,x
c1cncc(-c2nc(-c3ccc4c(c3)OCO4)cs2)c1,-1.5,68.8*,73.1*,-103.8,49.9,44.4,69.3*,87.3*,61.4*,13.3
CSc1ncccc1C(=O)OCc1ccccc1F,2.4,42.8,71.7*,15.9,50.2*,53.2*,55.0*,79.4*,51.4*,55.7*

# Screens deposited in PubChem BioAssay by Sanford-Burnham Center for Chemical Genomics.
